Screens from PubChem BioAssay.
Tn6 DDE FP = DD(E)-Tn6 binding inhibition, primary FP screen. P02675. Fibrin DD(E) TRITC-Tn6 fluorescence polarization displacement. inhibition, % at 8.3 µM. hit rate 0.21% among 370,000. AID 720509;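 active = inhibition above a per-campaign cutoff: mean of compounds within control limits plus 3 SD, cut at about 15% in these data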;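 note: 0% = median of all compound wells on the plate and 100% = blocking peptide control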
Target sequence (P02675 whole entry, looked up): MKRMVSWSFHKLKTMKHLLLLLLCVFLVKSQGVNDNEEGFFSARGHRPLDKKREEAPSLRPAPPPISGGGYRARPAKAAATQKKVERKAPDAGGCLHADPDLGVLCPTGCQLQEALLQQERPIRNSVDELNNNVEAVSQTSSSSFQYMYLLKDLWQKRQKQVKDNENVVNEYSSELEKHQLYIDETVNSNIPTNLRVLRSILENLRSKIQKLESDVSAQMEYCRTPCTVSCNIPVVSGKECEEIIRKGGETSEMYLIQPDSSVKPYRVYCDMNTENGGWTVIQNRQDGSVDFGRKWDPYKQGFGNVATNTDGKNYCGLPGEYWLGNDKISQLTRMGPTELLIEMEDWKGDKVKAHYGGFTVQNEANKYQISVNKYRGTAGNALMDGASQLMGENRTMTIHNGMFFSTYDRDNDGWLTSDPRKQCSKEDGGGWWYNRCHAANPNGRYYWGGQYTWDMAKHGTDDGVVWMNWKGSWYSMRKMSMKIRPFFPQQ
ARNT TACC3 PPI = disruptors of human ARNT/TACC3 interaction | Q9Y6A5 | AlphaScreen His-ARNT PAS-B/GST-TACC3 binding, luminescence; TACC3 fragment carries E629A point mutation | inhibition, % at 9.99 µM | hit rate 0.66% among 390,000 | AID 623870;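 active = mean inhibition of replicates at least 50% and at least half of replicates each reaching 50%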;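 note: 0% = complete ARNT plus TACC3 wells and 100% = ARNT alone without TACC3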
CAL PDZ FP-1 = inhibitors of human CAL PDZ peptide binding | purified CAL PDZ, TMR-peptide fluorescence polarization, 1 h | inhibition, % at 20 µM | hit rate 0.02% among 330,000 | AID 504414;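 active = highest replicate inhibition of at least 40%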;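 note: plate controls were DMSO neutral control wells for no effect and unlabeled competitor peptide control wells for full effect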
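Test system: purified CerCALP PDZ construct; Compound dosing: one concentration, 20 µM compound; Also added: TMR-labelled reporter peptide T*-PRC34 bound in PDZ groove; Read-out: inhibition from polarization loss; Controls: unlabelled peptide and DMSO controls; Signal: FP readout, S and P plane fluorescence; Incubation: 1 h at RT.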
CAL PDZ FP-2 = CAL PDZ (human) peptide binding inhibition; inhibition, % at 24.9 µM; hit rate 0.92% among 300,000; purified CAL PDZ, TMR-peptide fluorescence polarization, 1 h; Q9HD26;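 active = mean inhibition of at least 30% with at least half of replicates also reaching 30%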;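 note: 0% = DMSO neutral control and 100% = excess unlabeled competitor peptide PRC23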
DDE Tn7 FP inh = disrupts Tn7 cyclic peptide binding to fibrin D-Dimer-E complex; P02675; FP displacement of FITC-Tn7 peptide from fibrin DD(E); 0% = median of compound wells per plate; inhibition, % at 8.3 µM; hit rate 0.13% among 370,000; AID 720508;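 active = inhibition above the mean of compounds falling within the control limits plus 3 SD of them, cut at about 14% in these data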;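 note: 0% = plate median of compound wells and 100% = 10 µM Aha-Tn7 peptide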
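Assay system: human fibrin DD(E) protein / Input: 2 µM fibrin DD(E) / Benchmarks: high control of 10 µM Aha-Tn7 peptide / Measured by: fluorescence polarization of the labelled Tn7 tracer / Medium: Tris buffer with calcium and detergent, pH 7.8 / Timing: 10 min compound pre-incubation, 3 h probe incubation at room temperature / Repeats: one replicate per compound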
GRK2 aptamer HTS = human GRK2 inhibition via aptamer displacement. P25098. inhibition of aptamer binding, % at 10 µM. bead flow cytometry, FAM-aptamer displacement from GRK2. hit rate 0.59% among 330,000;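 active = inhibition of aptamer binding above 40%, roughly 3 SD of noise, on plates passing a quality check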;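 note: median bead fluorescence of bound FAM aptamer so fluorescent compounds give negative values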
GRK2 inh confirm = human GRK2 inhibition confirmation, cherry pick 1; bead-bound GRK2, FAM-aptamer displacement, flow cytometry; AID 504451; shares compounds with GRK2 aptamer HTS; hit rate 4% among 2,000; aptamer displacement, % at 10 µM;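 active = aptamer displacement above 40%, near three times the noise of non-fluorescent compounds, on plates passing quality checks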;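 note: negative values mostly reflect intrinsic compound fluorescence rather than true enhancement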
Aptamer quench SP = counter-screen for GRK2 aptamer inhibitors: fluorescent aptamer quenchers | shares compounds with GRK2 aptamer HTS | Carboxyfluorescein RNA aptamer on beads, flow cytometry quenching; hits give low values | fluorescence response (% of DMSO), % at 10 µM | 2,000 tested, under 10 active | AID 504580;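 active = compounds that quench the bead-bound fluorescent RNA probe, cutting fluorescence to under half of the solvent control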;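 note: counterscreen run without GRK2 so only probe quenching by compound is measured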
GRK2 CP2 = confirmation of human GRK2 inhibitors binding RNA aptamer site | shares compounds with GRK2 aptamer HTS | bead-bound GRK2, FAM-aptamer displacement, flow cytometry | inhibition of aptamer binding, % at 10 µM | 360 tested, under 10 active | AID 504782;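 active = inhibition of aptamer binding above 40%, about triple the noise seen with nonglowing compounds, on plates passing quality control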;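 note: negative values mostly come from compounds that fluoresce themselves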
FAM quench SP = quenches fluorescent RNA aptamer, GRK2 hit artifact; shares compounds with GRK2 aptamer HTS; carboxyfluorescein RNA aptamer beads, flow cytometry quenching; hits give low values; fluorescence response vs DMSO, % at 10 µM; 360 tested, under 10 active; AID 588494;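 active = response vs DMSO under 50%, meaning signal dropped by over half, treated as fluorescence quencher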;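 note: labelled aptamer on streptavidin beads without GRK2 as a quench counter-screen; 100% = bead fluorescence of DMSO wells and lower means quenching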
Numbers without * were called inactive; i = inactive; · = no result given. A selection: hits, their analogues and other compounds. The true share with any hit is near 1.8%.

SMILES	Tn6 DDE FP	ARNT TACC3 PPI	CAL PDZ FP-1	CAL PDZ FP-2	DDE Tn7 FP inh	GRK2 aptamer HTS	GRK2 inh confirm	Aptamer quench SP	others
COC(=O)c1cc(Br)c(=O)n(CCN(C(C)C)C(C)C)c1	1.0	3.4	-0.2	-1.3	3.5	95.0*	-2.7	98.5
CCNC(=O)C[C@H]1CC[C@@H]2[C@H](COc3ccc(NC(=O)Nc4ccccc4F)cc3C(=O)N2C)O1	·	0.6	·	·	·	·	·	·
O=C(Nc1ccccc1)N1CCCN(Cc2ccccc2F)C1	-2.7	2.0	-1.0	-2.3	-0.1	99.0*	0.6	91.5
O=C(CSc1ccc(-c2cccc([N+](=O)[O-])c2)nn1)NCc1ccccc1	-4.6	0.3	0.3	0.5	-1.4	0.0	·	·
Cc1ccc(-c2cnc3c(c2)C(=O)N([C@@H](C)CO)C[C@H](C)[C@@H](CN(C)C(=O)c2ccncc2)O3)cc1	·	-1.8	·	·	·	·	·	·
CCc1nc2c(OCc3ccccc3)cccn2c1N(C)C(=O)C(C)C	-0.3	·	·	·	6.5	·	·	·
O=C(C[C@H]1C=C[C@H](NC(=O)C2CC2)[C@H](CO)O1)NCc1ccccc1Cl	·	-9.3	·	·	·	·	·	·
Oc1ccc(-c2nccc(-c3ccc(Br)cc3)n2)cc1	-5.7	-13.1	-2.2	-1.9	-2.3	6.0	-5.3	100.2
O=C(NC(=S)Nc1ccc2oc(-c3ccncc3)nc2c1)c1ccccc1F	0.9	·	-0.7	-3.5	0.4	40.0	-14.3	99.7
CCOC(=O)c1cnc2cc(F)c(F)cc2c1N1CCN(C)CC1	6.2	-3.1	0.6	-3.5	2.9	0.0	·	·
Cc1cccc(-n2ccc(=O)c(C(=O)Nc3ccc(S(=O)(=O)N4CCOCC4)cc3)n2)c1	-2.2	-0.1	-3.0	-3.5	-5.1	3.0	·	·
Cc1ccc(S(=O)(=O)Nc2cccc3c2O[C@@H](CN(C)Cc2ccccc2)[C@@H](C)CN([C@H](C)CO)C3=O)cc1	·	1.5	·	·	·	·	·	·
O=C1CCCc2c1cc(C(=O)O)c(=O)n2-c1ccccc1	-8.4	-6.5	0.2	-2.2	-5.4	0.0	·	·
C/C=C/c1ccc2c(c1)O[C@@H](CN(C)Cc1ccncc1)[C@H](C)CN([C@@H](C)CO)S2(=O)=O	·	-8.8	·	·	·	·	·	·
COc1ccc2cc(C(=O)C3CCCN(C(=O)CSc4nnc(C)o4)C3)ccc2c1 (stereo not drawn)	4.1	·	-1.9	28.1	9.1	0.0	·	·
CC(C)NC(=O)CCS(=O)(=O)c1ccc(Br)s1	-0.7	-11.2	-0.2	·	0.5	2.0	·	·
O=C(Nc1ccccc1C(=O)O)/C(=C/c1ccc([N+](=O)[O-])cc1)NC(=O)c1ccc(Br)o1	-9.7	4.6	0.0	·	-3.6	80.0*	0.0	102.1
COc1ccc(S(=O)(=O)N[C@H]2C=C[C@@H](CC(=O)O)O[C@H]2CO)cc1	·	-0.6	·	·	·	·	·	·
Cc1ccc(S(=O)(=O)N2CCOCC2)cc1C(=O)NCC1CCCCC1	-6.2	5.2	0.0	·	-2.0	0.0	·	·
CCOc1ccc(NC(=O)CC2C(=O)N(CC)C(=S)N2CCNC(C)=O)cc1 (stereo not drawn)	5.7	-7.2	-0.1	-4.3	-3.0	70.0*	·	·	GRK2 CP2=10.6;FAM quench SP=100.0
O=C(Nc1ccc2oc(-c3ccc(F)cc3)nc2c1)c1ccccc1F	5.0	-3.0	-0.2	-2.6	-1.5	2.0	·	·
N/C(=N\OC(=O)C1CCCCC1)c1ccccn1	0.2	-4.3	-1.4	·	-4.5	83.0*	-5.1	101.1
COc1ccccc1N1CCN(C(=O)C(C)CS(=O)(=O)c2ccc3c(c2)NC(=O)CS3)CC1 (stereo not drawn)	-3.9	4.5	-0.6	-2.0	-4.0	54.0*	·	·	GRK2 CP2=i;FAM quench SP=104.0
O=c1c2ccccc2nc2n1CCc1c-2[nH]c2ccccc12	-0.8	-7.7	-0.5	-2.8	0.0	19.0	3.2	95.3
CN(C(=O)c1ccc(N2CCCCC2)c([N+](=O)[O-])c1)C1CCS(=O)(=O)C1 (stereo not drawn)	-2.7	-13.8	1.0	1.7	1.3	21.0	-3.1	104.8
SMILES	Tn6 DDE FP	ARNT TACC3 PPI	CAL PDZ FP-1	CAL PDZ FP-2	DDE Tn7 FP inh	GRK2 aptamer HTS	GRK2 inh confirm	Aptamer quench SP	others
O=C(NCc1ccccc1CN1CCCC1)C1CCN(C(=O)c2ccc(F)cc2)CC1	5.5	2.4	0.0	-6.9	-4.4	69.0*	-46.4	120.4
CC(=O)Nc1ccc(-c2cc(N)n(-c3ccccc3)n2)cc1	-0.8	4.2	-0.7	9.4	-0.7	0.0	·	·
OC(CNC1CCCCCC1)COc1cccc2ccccc12 (stereo not drawn)	0.0	-0.3	-0.5	-5.6	-1.1	52.0*	-4.6	95.0
Cc1c(NC(=O)C(C)OC(=O)c2cccc(S(=O)(=O)N3CCOCC3)c2)c(=O)n(-c2ccccc2)n1C (stereo not drawn)	8.7	·	·	·	8.7	76.0*	2.2	98.8
Cc1cc(NC(=O)CCCn2nc(C)c([N+](=O)[O-])c2C)no1	-0.7	-1.8	-2.6	-3.4	0.5	51.0*	-0.3	97.9
COc1cc(NC(C(=O)Nc2cccc(C(C)=O)c2)c2ccccc2)cc(OC)c1OC (stereo not drawn)	3.6	·	0.0	-4.9	-5.6	76.0*	·	·	GRK2 CP2=12.9;FAM quench SP=105.0
CC(=O)NCCNc1nc2c(-c3cccc(C)c3)nnn2c2ccccc12	0.0	2.0	-1.9	-1.8	8.8	65.0*	14.8	104.7
COc1cccc(OCc2cc(C(=O)NCc3cnc4ccccn34)no2)c1	-1.3	6.6	-2.6	-3.9	-3.3	1.0	·	·
O=S(=O)(NN=Cc1ccc(O)cc1O)c1cc(Cl)c(Cl)cc1Cl	-7.0	6.1	-0.5	2.9	2.3	·	·	·
Cc1ccc(-n2c(SCC(=O)NC3CCS(=O)(=O)C3)nc3ccccc3c2=O)c(C)c1 (stereo not drawn)	-3.2	·	·	·	-4.1	·	·	·
Cc1nnc(SCc2c(Cl)cccc2Cl)n(N)c1=O	-1.4	-2.3	-2.9	11.8	3.6	61.0*	4.0	95.2
CCOc1cc(N2CCOCC2)c(OCC)cc1NC(=O)c1cccc(S(=O)(=O)N2CCOCC2)c1	0.1	2.3	0.8	-0.3	-4.1	30.0	1.2	97.0
